How the values were obtained:
PXR [1] = molecular target: T1, PXR (Homo sapiens, UniProt O75469); assay: PXR reporter gene assay in LS180 cells transfected with pSG5-hPXR and p3A4-luc; type: cell-based; conditions: for PXR antagonist effect: antagonist mode, in the presence of RIF 10 μM, 24 h
T1 sequence (O75469 1-434): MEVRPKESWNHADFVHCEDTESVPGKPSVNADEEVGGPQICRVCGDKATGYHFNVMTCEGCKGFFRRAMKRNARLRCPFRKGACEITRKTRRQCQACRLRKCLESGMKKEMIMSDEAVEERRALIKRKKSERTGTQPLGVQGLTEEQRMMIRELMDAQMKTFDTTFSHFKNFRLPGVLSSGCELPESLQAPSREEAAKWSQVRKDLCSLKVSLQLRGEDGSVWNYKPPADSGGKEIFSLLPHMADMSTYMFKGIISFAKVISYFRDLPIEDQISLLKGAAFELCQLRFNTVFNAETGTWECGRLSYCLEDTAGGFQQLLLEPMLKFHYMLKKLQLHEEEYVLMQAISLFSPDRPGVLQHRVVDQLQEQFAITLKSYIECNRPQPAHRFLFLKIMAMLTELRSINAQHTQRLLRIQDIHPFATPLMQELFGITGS
Method in brief: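 LS180 cells were lipofected transiently with pSG5-hPXR and p3A4-luc, then treated 24 h with test compound at up to 50 μM in DMSO 0.1% v/v. Agonist mode had no rifampicin; antagonist mode had RIF 10 μM. Luciferase was read after lysis. Antagonist data are % of the 10 μM RIF maximum. Four technical replicates, three consecutive passages.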

AZ-AHR cells = assay: MTT test in AZ-AHR cells; type: cell-based, human; conditions: 24 h, up to 50 μM
Method in brief: (§1)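 MTT viability was run alongside the reporter assays in AZ-AHR cells and in PXR-transfected LS180 cells. Exposure was 24 h to test compound at up to 50 μM, with vehicle DMSO 0.1% v/v. Results are given as % viability. Four technical replicates per treatment, across three consecutive cell passages.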

MDR1a mRNA = assay: MDR1a gene expression in tissues of mice expressing the human PXR transgene; type: in vivo, mice expressing the human PXR gene (hPXR)
Method in brief: (§2)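 Humanized hPXR mice (C57BL/6 background, 6–10 weeks) received 10% DMSO or test compound in 3 or 5 doses of 500 μM each, 12 h apart. Groups had n = 3 (1 male, 2 females). Small intestine, large intestine and liver were assayed by qRT-PCR for CYP3A11 and MDR1a mRNA. Analysis: unpaired multiple t-tests with Holm-Sidak correction, α = 0.05, and a ≥2-fold induction criterion.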

CYP3A11 mRNA [2] = assay: CYP3A11 gene expression in tissues of mice expressing the human PXR transgene; type: in vivo, mice expressing the human PXR gene (hPXR)
Method in brief: as §2

AhR = molecular target: T2, AhR (Homo sapiens, UniProt P35869); assay: AhR reporter gene assay in stably transfected AZ-AHR cells; type: cell-based; conditions: 24 h; for Inhibition of TCDD-inducible luciferase activity: antagonist mode, TCDD 5 nM, attributed to cytotoxicity; for AhR agonistic activity: agonist mode, AZ-AHR cells
T2 sequence (P35869 11-848): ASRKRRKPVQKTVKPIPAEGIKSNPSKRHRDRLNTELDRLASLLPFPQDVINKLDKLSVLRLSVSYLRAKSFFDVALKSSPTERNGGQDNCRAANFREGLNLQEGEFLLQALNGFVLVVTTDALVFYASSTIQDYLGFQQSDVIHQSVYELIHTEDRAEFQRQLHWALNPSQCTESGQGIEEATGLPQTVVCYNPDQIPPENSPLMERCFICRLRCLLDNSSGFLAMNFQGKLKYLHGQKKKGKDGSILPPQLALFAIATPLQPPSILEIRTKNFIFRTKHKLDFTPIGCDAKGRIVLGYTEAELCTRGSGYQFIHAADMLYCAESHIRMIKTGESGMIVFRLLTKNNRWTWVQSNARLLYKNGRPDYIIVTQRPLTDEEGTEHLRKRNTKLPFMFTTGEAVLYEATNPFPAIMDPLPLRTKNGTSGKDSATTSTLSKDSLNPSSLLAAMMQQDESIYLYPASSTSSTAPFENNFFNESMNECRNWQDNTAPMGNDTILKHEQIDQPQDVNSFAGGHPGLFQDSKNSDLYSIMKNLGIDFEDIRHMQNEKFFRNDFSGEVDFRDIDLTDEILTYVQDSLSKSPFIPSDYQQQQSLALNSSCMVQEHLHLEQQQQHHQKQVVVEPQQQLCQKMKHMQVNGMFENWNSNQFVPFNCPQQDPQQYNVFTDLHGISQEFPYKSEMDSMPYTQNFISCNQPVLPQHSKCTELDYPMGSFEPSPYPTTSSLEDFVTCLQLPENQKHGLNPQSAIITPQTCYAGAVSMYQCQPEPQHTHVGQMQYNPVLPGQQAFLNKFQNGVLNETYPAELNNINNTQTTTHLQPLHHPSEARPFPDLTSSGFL
Method in brief: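 AZ-AHR human hepatoma cells stably carrying an AhR-responsive luciferase reporter were exposed for 24 h to test compound at up to 50 μM (vehicle DMSO 0.1% v/v). Agonist mode was run without TCDD; antagonist mode with TCDD 5 nM. Lysed cells were read for luciferase. Agonist data are fold over negative control; antagonist data are % of the 5 nM TCDD maximum. Four wells per treatment, three consecutive passages.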

LS180 cells = assay: MTT test in LS180 cells; type: cell-based, human; conditions: 50 μM, 24 h
Method in brief: as §1

CYP3A4 mRNA = assay: qRT-PCR of CYP3A4 in primary human hepatocytes; type: cell-based; conditions: five hepatocyte cultures, 10 μM, 24 h
[3] = molecular target: T3, ligand-binding domain of human PXR (Homo sapiens, UniProt O75469); assay: LanthaScreen TR-FRET PXR
T3 sequence (O75469 146-433 limits assumed): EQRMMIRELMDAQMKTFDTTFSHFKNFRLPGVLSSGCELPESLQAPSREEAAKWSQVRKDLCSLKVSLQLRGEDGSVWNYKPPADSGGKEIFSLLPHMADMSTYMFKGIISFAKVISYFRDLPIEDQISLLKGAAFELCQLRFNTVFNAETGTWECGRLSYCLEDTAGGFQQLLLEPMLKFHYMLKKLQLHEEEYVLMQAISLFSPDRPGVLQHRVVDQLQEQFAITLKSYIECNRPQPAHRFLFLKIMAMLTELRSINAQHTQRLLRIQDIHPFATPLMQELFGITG
Method in brief: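 LanthaScreen TR-FRET competitive binding used the human PXR ligand-binding domain and measured displacement of a fluorescent ligand. The signal was the emission ratio 520 nm/495 nm, plotted against test compound concentration. IC50 came from interpolated sigmoidal 4PL variable-slope curves. Quadruplicate wells; at least four independent experiments. Positive control: SR12813 at 100 μM.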

MDR1 mRNA [4] = assay: qRT-PCR of MDR1 in intestinal adenocarcinoma cells; type: cell-based, human; conditions: 24 h; for Induction of MDR1 mRNA: LS174T, LS174T+PXR and LS180+PXR cells; for Induction of MDR1 mRNA in PXR-KO cells: PXR-KO LS174T cells
Method in brief: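 Four intestinal models were used: LS174T wild-type, a CRISPR-Cas9 PXR-knockout LS174T line, and LS174T and LS180 cells transiently transfected with a human PXR expression vector. Cells were treated 24 h with test compound at 10 μM (DMSO 0.1% v/v), alongside TCDD 10 nM or RIF 10 μM. MDR1 mRNA was measured by qRT-PCR normalized to GAPDH. Three consecutive passages, one well per treatment.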

CYP1A1 mRNA = assay: qRT-PCR of CYP1A1 in primary human hepatocytes; type: cell-based; conditions: human hepatocytes from five donors, 10 μM, 24 h
Method in brief: (§3)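 Long-term monolayer primary human hepatocytes came from five male donors aged 43–89 years. They were treated 24 h with test compound at 10 μM, with vehicle DMSO 0.1% v/v and reference ligands TCDD 10 nM and RIF 10 μM. Total RNA was extracted with TRI Reagent, and mRNA was measured by probe-based qRT-PCR normalized to GAPDH. Statistics: one-way ANOVA, with 2-fold induction as threshold.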

CYP1A2 mRNA = assay: qRT-PCR of CYP1A2 in primary human hepatocytes; type: cell-based; conditions: human hepatocytes from five donors, 10 μM, 24 h
Method in brief: as §3

PXR [5] = molecular target: T1, PXR; conditions: ref [21]; cited from earlier work
CYP3A11 mRNA [6] = conditions: PXR target genes CYP3A11 and MDR1a; depending on the dose schedule; ref [21]; cited from earlier work
MDR1 mRNA [7] = assay: qRT-PCR of MDR1 in primary human hepatocytes; type: cell-based; conditions: five hepatocyte cultures, RIF 10 μM, 24 h
[8] = liver, large and small intestine, 3 or 5 doses (500 μM/dose), 12 h interval

Row | Structure (SMILES) | EC50 (PXR [1]) | PXR antagonist effect (PXR [1]) | Cytotoxicity in AZ-AHR cells (AZ-AHR cells) | Inhibition of TCDD-inducible luciferase activity (AhR) | Cytotoxicity (MTT) (LS180 cells) | IC50 [3] | Induction of MDR1 mRNA (MDR1 mRNA [4]) | Induction of MDR1 mRNA in PXR-KO cells (MDR1 mRNA [4]) | AhR agonistic activity (AhR) | further results
1 | C#CCC(O)(c1ccn2ccnc2c1)c1cc2ccccc2n1S(=O)(=O)c1ccccc1 (stereo not shown) [CVK-021, 1-(imidazo[1,2-a]pyridin-7-yl)-1-(1-(phenylsulfonyl)-1H-indol-2-yl)but-3-yn-1-ol] | ~800 nM | Dose-dependent antagonist effects | cytotoxic effects | Dose-dependent inhibition | slightly cytotoxic | 920 nM | Dose-dependent induction | no effects | – | MDR1a gene expression, Figure 7A (MDR1a mRNA; large and small intestines): increased gene expression; MDR1a gene expression, Figure 7B (MDR1a mRNA; liver and large intestine): increased gene expression; Induction (≥ 2) of mean MDR1a mRNA expression (MDR1a mRNA; [8]): no significant induction; CYP3A11 gene expression (CYP3A11 mRNA [2]; 3-dose and 5-dose study): not affected; Induction (≥ 2) of mean CYP3A11 mRNA expression (CYP3A11 mRNA [2]; [8]): no significant induction; Induction of CYP3A4 mRNA in human hepatocytes (CYP3A4 mRNA): significantly induced CYP3A4 mRNA in all five human hepatocytes cultures
2 | O=S(=O)(c1ccccc1)n1c(C(O)c2ccn3ccnc3c2)cc2ccccc21 (stereo not shown) [CVK-017, imidazo[1,2-a]pyridin-7-yl(1-(phenylsulfonyl)-1H-indol-2-yl)methanol] | ~800 nM | Dose-dependent antagonist effects | cytotoxic effects | Dose-dependent inhibition | slightly cytotoxic | – | Dose-dependent induction | no effects | moderate | –
3 | O=C(c1ccn2ccnc2c1)c1cc2ccccc2n1S(=O)(=O)c1ccccc1 [CVK-016, imidazo[1,2-a]pyridin-7-yl(1-(phenylsulfonyl)-1H-indol-2-yl)methanone] | ~800 nM | Dose-dependent antagonist effects | cytotoxic effects | Dose-dependent inhibition | slightly cytotoxic | – | Dose-dependent induction | no effects | – | Induction of hepatic CYP1A1 mRNA (CYP1A1 mRNA): significantly induced; Induction of hepatic CYP1A2 mRNA (CYP1A2 mRNA): significantly induced
4 | C#CCC(O)(c1ccncc1)c1cc2ccccc2[nH]1 (stereo not shown) [CVK-003, 1-(1H-indol-2-yl)-1-(pyridin-4-yl)but-3-yn-1-ol] | 7500 nM | – | – | – | – | 8590 nM | – | – | strong | –
5 | C#CCC(O)(c1ccncc1)c1cc2ccccc2n1S(=O)(=O)c1ccccc1 (stereo not shown) [FKK6, 1-(1-(phenylsulfonyl)-1H-indol-2-yl)-1-(pyridin-4-yl)but-3-yn-1-ol] | – | – | – | – | – | – | – | – | – | PXR versus AhR agonist selectivity (PXR [5]): selective PXR agonist; Induction of PXR target genes in mouse intestines or liver (CYP3A11 mRNA [6]): robustly induced
6 | CO[C@H]1/C=C/O[C@@]2(C)Oc3c(C)c(O)c4c(O)c(c(/C=N/N5CCN(C)CC5)c(O)c4c3C2=O)NC(=O)/C(C)=C\C=C\[C@H](C)[C@H](O)[C@@H](C)[C@@H](O)[C@@H](C)[C@H](OC(C)=O)[C@@H]1C [rifampicin] | – | – | – | – | – | – | – | – | – | Induction of MDR1 mRNA in human hepatocytes (MDR1 mRNA [7]): induction only by rifampicin and only in three hepatocytes cultures
